From the array DNA melting data of Ke et al. (doi:10.1101/2024.01.08.574731)

Tests used:
[1] = folding enthalpy; higher = less favourable; fluorescence melt of hairpins on a sequencing array, two-state fit; settings: sodium 0.088 M
Method in brief: (§1)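 Cy3 signals were normalised both to pre-quench Cy3 and to control constructs. They came from library hairpins carrying annealed Cy3 and quencher oligos on a sequenced MiSeq flow cell, imaged in 50 mM Na-HEPES pH 8.0, 25 mM NaCl, in 2.5 °C steps up to 60 °C. Bootstrapped two-state fits gave melting temperature and folding enthalpy, and four replicates were combined by inverse variance. Fitted temperatures were then raised by 9.35 °C to match UV melts.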

[2] = melting temperature; fluorescence melt of hairpins on a sequencing array, two-state fit, raised by 9.35 °C to match UV melts; settings: sodium 0.088 M
Method in brief: as §1

Sequence | folding enthalpy [1] [kJ/mol] | Tm [2] [°C]
GATCCAATCCTGGATC ((((((....)))))) | -158 | 49.2
GATCGTCTGACGATC ((((((...)))))) | -216 | 54
GGGTTACCGAAAGGTCCC (((..(((....)))))) | -81.1 | 41
CTTAGGAAACTAAG (((((....))))) | -47.9 | 33.4
GCTATGACGAAAGTCAGC (((..(((....)))))) | -55.2 | 42
GCTGGGCGAAAGCCTAGC (((.(((....))).))) | -132 | 66.2
GTGTAACGAAAGTTCCAC (((.(((....))).))) | -94.3 | 38.9
GTCCGCCGAAAGGCGAC (((.(((....)))))) | -39.9 | 52.5
GATCAACAGCTTGATC ((((((....)))))) | -122 | 39.5
GGCTGCGAAAGCACAGCC ((((((....)))..))) | -107 | 57.8
CGACCGGAAACGGCGTCG ((((((....)))..))) | -75.6 | 50.2
GGCGAACCGAAAGGTGCC (((..(((....)))))) | -119 | 53.7
GATCCTTCATAGGATC ((((((....)))))) | -165 | 52.4
GTGTCCGGAAACGGGCAC (((.(((....))).))) | -135 | 62.4
GTACAGGCGAAAGCCTAC (((..(((....)))))) | -36 | 34.9
GCGCGGCGAAAGCCTTGC ((..(((....)))..)) | -67 | 46.1
GATCATTGTCATGATC ((((((....)))))) | -133 | 46.2
GTGATGTCGAAAGACCAC (((..(((....)))))) | -62.8 | 40.4
GCGAATGGAAACATTCAC (.(((((....))))).) | -77.9 | 38.1
GAATCCGGAAACGGACTC ((.((((....)))).)) | -75.1 | 36.2
GCGGACGGCCGC ((((....)))) | -157 | 59.4
GAGTAGAAATACTC (((((....))))) | -69.9 | 36.5
GGGTCCGAAAGGAACCCC ((((((....)))..))) | -58.1 | 61.7
GACCGCGGAAACACGGCC (.(((.(....).))).) | -93.1 | 37

Sequence | folding enthalpy [1] [kJ/mol] | Tm [2] [°C]
GCCTATGGAAACACAGGC ((((.((....)).)))) | -132 | 40
GATCGACGGCTCGATC ((((((....)))))) | -179 | 50.5
GCGACTTATCGC ((((....)))) | -101 | 48.8
CGCTCGGAAACGATTGCG ((((((....)))..))) | -106 | 39.8
GCAGTCTCGAAAGAGTGC (((..(((....)))))) | -106 | 45.8
CCATAGAAATATGG (((((....))))) | -48.4 | 35.2
GAGATTGGAAACAATCCC (.(((((....))))).) | -82 | 34
GCAAAGAAATTTGC (((((....))))) | -81.2 | 38.9
GAGCCCGAAAGGGCACTC ((((((....)))..))) | -45.9 | 62.2
GTCCTACGAAAGTAGAC (((.(((....)))))) | -75.7 | 39.6
ATCGTGAAAACGAT (((((....))))) | -82.1 | 49.5
GATCCCGCTGGGGATC ((((((....)))))) | -154 | 60.8
TGTACGAAAGTACA (((((....))))) | -61.2 | 54.7
GCGTGACTACGC ((((....)))) | -114 | 59.4
GAGTAGCGAAAGCTCTC (((.(((....)))))) | -74.6 | 46.2
GATCACGCAGGTGATC ((((((....)))))) | -166 | 64.2
GCGTTGGGAAACCAACAC (.(((((....))))).) | -60.5 | 42.5
AGGACGAAAGTCCT (((((....))))) | -85 | 68.5
GATCGAAGTGTCGATC ((((((....)))))) | -176 | 51.2
GCGAACGATCGC ((((....)))) | -88.1 | 41.1
GGCCGTGGAAACACGACC ((.((((....)))).)) | -151 | 55
GAGAGACGAAAGTCCTC (((.(((....)))))) | -75 | 46.9
GGGCGACGAAAGTCACCC (((.(((....))).))) | -181 | 61.8
GCATCGCGAAAGCTCTGC (((..((....))..))) | -66.4 | 36.8

Sequence | folding enthalpy [1] [kJ/mol] | Tm [2] [°C]
GCGCTCGAAAGAGCCCGC ((((((....)))..))) | -49.5 | 43.4
GTGTTGGGAAACCGATAC ((.(.((....)).).)) | -76.6 | 33.3
GCTGGCGAAAGCCTTAGC ((((((....)))..))) | -63.3 | 44.4
GATCCGCGCACGGATC ((((((....)))))) | -164 | 59.1
GTGATCGAAAGATACCAC ((((((....)))..))) | -44 | 26.6
GAATGGGGAAACCTGTTC (((..((....))..))) | -54.6 | 29.9
GATCAATTAATTGATC ((((((....)))))) | -176 | 48.8
GATCCAAGACTGGATC ((((((....)))))) | -118 | 47.4
GATCCCTCCCGGGATC ((((((....)))))) | -169 | 61.4
GATCCTTTGAAGGATC ((((((....)))))) | -151 | 52.4
GAATTGGGAAACCAGTTC (((.(((....))).))) | -126 | 39.4
GATCGGGTACCGATC ((((((...)))))) | -187 | 67.5
GCTTGACCGAAAGGTAGC (((..(((....)))))) | -89.7 | 38.7
GAAGCCCCGAAAGGGTTC (((..(((....)))))) | -59.7 | 36.9
GTAAACGAAAGTTTGTAC ((((((....)))..))) | -63.2 | 27.6
GATCCCAGTGGGGATC ((((((....)))))) | -137 | 62.3
GATAATGGAAACATTGTC ((.((((....)))).)) | -131 | 36.2
CGCTAGCGGAAACGCGCG (((..(((....)))))) | -106 | 52.7
GGACGTGGAAACGCGTTC (.(((.(....).))).) | -101 | 44.3
GATCACTAGCGTGATC ((((((....)))))) | -175 | 55.1
GATCTAGGCCTAGATC ((((((....)))))) | -234 | 52.4
GATGAGAAATCATC (((((....))))) | -86.3 | 39.8
GCTCTTCCGAAAGGAAGC (((..(((....)))))) | -37.7 | 37.2
GGTCTTGGAAACAAGGTC (..((((....))))..) | -50.2 | 30.4

Sequence | folding enthalpy [1] [kJ/mol] | Tm [2] [°C]
GAGGTGCGAAAGCAACTC (((.(((....))).))) | -109 | 66.5
GGATAACGAAAGTTGTCC (((.(((....))).))) | -199 | 52.7
GATCTTCGATAAGATC ((((((....)))))) | -103 | 40.2
GATCGAGGATTCGATC ((((((....)))))) | -154 | 57.9
GTGTACACGAAAGTGCAC (((..(((....)))))) | -79.7 | 47.1
GCGTCACGAAAGTGCCGC (((.(((....))).))) | -193 | 59.6
GCACCGCGAAAGCAGGGC ((.(.((....)).).)) | -67.1 | 57.5
GATAGTGAAAACTATC ((((((....)))))) | -126 | 48.4
GCGGATTCCGC ((((...)))) | -104 | 54.3
GGCAATACGAAAGTAGCC (((..(((....)))))) | -74.8 | 44.4
GGAACAGAAATGTTCC ((((((....)))))) | -163 | 54.9
GCCCTGCGAAAGCACTGC ((..(((....)))..)) | -29.2 | 24.6
GATCACACTGGTGATC ((((((....)))))) | -151 | 56.4
GGCGCCGAAAGGCACGCC ((((((....)))..))) | -65.6 | 63.4
GCGATGCCGAAAGGCCGC (((..(((....)))))) | -75.4 | 59.3
GATCAATTGCTTGATC ((((((....)))))) | -141 | 43.5
GATTGGCGAAAGCCGATC (((.(((....))).))) | -108 | 56.8
GATCTCGGATGAGATC ((((((....)))))) | -141 | 57
GTGCAGGGAAACCCACAC (((..((....))..))) | -80.4 | 32.4
GGATCGGCGAAAGCCTCC (((..(((....)))))) | -46.3 | 28.4
GCTCTCGGAAACAAGAGC (((((.(....).))))) | -141 | 40.2
